Experimental data published in ChEMBL document CHEMBL4311965, “Antimicrobial activity of amphipathic α,α-disubstituted β-amino amide derivatives against ESBL - CARBA producing multi-resistant bacteria; effect of halogenation, lipophilicity and cationic character” (Eur J Med Chem, 2019).
Values after ≈ are worked out from the molar mass of the structure shown.

Experiments:
Acinetobacter baumannii [1] = test: Antibacterial activity against multidrug-resistant Acinetobacter baumannii K63-58 producing oxcillinase-23 cultured in MHB medium assessed as reduction in bacterial growth incubated for 24 hrs by microdilution susceptibility test; format: functional; conditions: K63-58, 24 h
Outline: (§1)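 Broth microdilution per CLSI M07-A9 (modified). Working solutions made from concentrated DMSO stocks kept at r.t., diluted in double-distilled water, final DMSO <1%. Inoculum 1–1.2 x 10⁶ cells/mL in Mueller-Hinton broth, mixed 1:1 with compound. 37 °C, 24 h, four parallels. Read as OD₆₀₀. Where precipitation left residual OD, the point of major OD decrease was taken as the inhibitory concentration.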

Escherichia coli [2] = test: Antibacterial activity against multidrug-resistant Escherichia coli 50739822 producing New Delhi metallo-beta-lactamase-1 cultured in MHB medium assessed as reduction in bacterial growth incubated for 24 hrs by microdilution susceptibility test; format: functional; conditions: Escherichia coli, 50739822, 24 h; outline: as §1
Erythrocyte = test: Hemolytic activity against human RBC incubated for 1 hr; format: cell-based
Outline: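 Heparinized human blood washed three times in warm PBS and set to 10% hct. Erythrocytes at 1% v/v final, with compound in PBS (DMSO <1%), shaken 1 h at 37 °C and then centrifuged. Supernatant absorbance read at 405 and 545 nm after PBS background subtraction. Haemolysis taken relative to 1% Triton X-100. Three independent replicates, EC50 averaged.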

Pseudomonas aeruginosa [3] = test: Antibacterial activity against multidrug-resistant Pseudomonas aeruginosa 50692172 producing New Delhi metallo-beta-lactamase-1 cultured in MHB medium assessed as reduction in bacterial growth incubated for 24 hrs by microdilution susceptibility test; format: functional; conditions: Pseudomonas aeruginosa, 50692172, 24 h; outline: as §1
Enterococcus faecium [4] = test: Antibacterial activity against multidrug-resistant Enterococcus faecium 50673722 cultured in BHIB medium assessed as reduction in bacterial growth incubated for 24 hrs by microdilution susceptibility test; format: functional; conditions: Enterococcus faecium, 50673722, 24 h
Outline: (§2)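 Enterococci grown in Brain Heart Infusion broth, otherwise broth microdilution per CLSI M07-A9 (modified). Concentrated DMSO stocks kept at r.t. and diluted in double-distilled water, final DMSO <1%. Inoculum 1–1.2 x 10⁶ cells/mL mixed 1:1 with compound. 37 °C, 24 h, four parallels. OD₆₀₀ read-out, lowest concentration with no growth.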

Enterococcus faecium [5] = test: Antibacterial activity against multidrug-resistant Enterococcus faecium 50901530 cultured in BHIB medium assessed as reduction in bacterial growth incubated for 24 hrs by microdilution susceptibility test; format: functional; conditions: Enterococcus faecium, 50901530, 24 h; outline: as §2
Escherichia coli [6] = test: Antibacterial activity against Escherichia coli ATCC 25922 cultured in MHB medium assessed as no bacterial growth incubated at 37 degC for 24 hrs by microdilution susceptibility test; format: functional; conditions: ATCC 25922, 24 h
Outline: (§3)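 Broth microdilution per CLSI M07-A9 with modifications. Inoculum about 2.5–3 x 10⁴ cells/mL in Mueller-Hinton broth, mixed 1:1 with test derivative. DMSO stocks diluted in double-distilled water, final DMSO <1%. Incubation 24 h at 37 °C (20 °C for C. glutamicum). Growth and sterility controls included; oxytetracycline reference.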

Escherichia coli [7] = test: Antibacterial activity against multidrug-resistant Escherichia coli 50639799 producing Verona integron encoded metallo beta-lactamse-29 cultured in MHB medium assessed as reduction in bacterial growth incubated for 24 hrs by microdilution susceptibility test; format: functional; conditions: Escherichia coli, 50639799, 24 h; outline: as §1
Staphylococcus aureus [8] = test: Antibacterial activity against multidrug-resistant Staphylococcus aureus IHT 99040 cultured in MHB medium assessed as reduction in bacterial growth incubated for 24 hrs by microdilution susceptibility test; format: functional; conditions: IHT 99040, 24 h; outline: as §1
[9] = tested on: Corynebacterium glutamicum; test: Antibacterial activity against Corynebacterium glutamicum ATCC 13032 cultured in MHB medium assessed as no bacterial growth incubated at 20 degC for 24 hrs by microdilution susceptibility test; format: functional; conditions: ATCC 13032, 24 h; outline: as §3
Staphylococcus aureus [10] = test: Antibacterial activity against multidrug-resistant Staphylococcus aureus NCTC 10442 cultured in MHB medium assessed as reduction in bacterial growth incubated for 24 hrs by microdilution susceptibility test; format: functional; conditions: NCTC 10442, 24 h; outline: as §1
[11] = Selectivity index, ratio of EC50 for hemolytic activity against human RBC to MIC for antibacterial activity against Escherichia coli ATCC 25922; format: toxicity; conditions: human red blood cells (RBC)
Outline: (§4)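 Selectivity index is the RBC haemolysis EC50 divided by the MIC against the E. coli or S. aureus reference strain.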

Acinetobacter baumannii [12] = test: Antibacterial activity against multidrug-resistant Acinetobacter baumannii K55-13 producing oxcillinase-24 cultured in MHB medium assessed as reduction in bacterial growth incubated for 24 hrs by microdilution susceptibility test; format: functional; conditions: K55-13, 24 h; outline: as §1
Klebsiella pneumoniae = test: Antibacterial activity against multidrug-resistant Klebsiella pneumoniae 50625602 producing oxcillinase-245 cultured in MHB medium assessed as reduction in bacterial growth incubated for 24 hrs by microdilution susceptibility test; format: functional; conditions: Klebsiella pneumoniae, 50625602, 24 h; outline: as §1
Pseudomonas aeruginosa [13] = test: Antibacterial activity against multidrug-resistant Pseudomonas aeruginosa K44-24 producing imipenem-type carbapenemase-14 cultured in MHB medium assessed as reduction in bacterial growth incubated for 24 hrs by microdilution susceptibility test; format: functional; conditions: K44-24, 24 h; outline: as §1
Escherichia coli [14] = test: Antibacterial activity against multidrug-resistant Escherichia coli 50579417 producing oxcillinase-48 cultured in MHB medium assessed as reduction in bacterial growth incubated for 24 hrs by microdilution susceptibility test; format: functional; conditions: Escherichia coli, 50579417, 24 h; outline: as §1
Pseudomonas aeruginosa [15] = test: Antibacterial activity against Pseudomonas aeruginosa PA01 DSM 19880 (ATCC 15692) cultured in MHB medium assessed as no bacterial growth incubated at 37 degC for 24 hrs by microdilution susceptibility test; format: functional; conditions: PAO1 DSM 19880 (ATCC 15692); outline: as §3
[16] = Selectivity index, ratio of EC50 for hemolytic activity against human RBC to MIC for antibacterial activity against Staphylococcus aureus ATCC 9144; format: toxicity; conditions: human red blood cells (RBC); outline: as §4
Acinetobacter baumannii [17] = test: Antibacterial activity against multidrug-resistant Acinetobacter baumannii K12-21 producing oxcillinase-58 cultured in MHB medium assessed as reduction in bacterial growth incubated for 24 hrs by microdilution susceptibility test; format: functional; conditions: K12-21, 24 h; outline: as §1
Pseudomonas aeruginosa [18] = test: Antibacterial activity against multidrug-resistant Pseudomonas aeruginosa K34-73 producing Verona integron encoded metallo beta-lactamse-4 cultured in MHB medium assessed as reduction in bacterial growth incubated for 24 hrs by microdilution susceptibility test; format: functional; conditions: K34-73, 24 h; outline: as §1
Pseudomonas aeruginosa [19] = test: Antibacterial activity against multidrug-resistant Pseudomonas aeruginosa K34-7 producing Verona integron encoded metallo beta-lactamse-2 cultured in MHB medium assessed as reduction in bacterial growth incubated for 24 hrs by microdilution susceptibility test; format: functional; conditions: K34-7, 24 h; outline: as §1
Enterococcus faecium [20] = test: Antibacterial activity against multidrug-resistant Enterococcus faecium 50758899 cultured in BHIB medium assessed as reduction in bacterial growth incubated for 24 hrs by microdilution susceptibility test; format: functional; conditions: Enterococcus faecium, 50758899, 24 h; outline: as §2
Enterococcus faecium [21] = test: Antibacterial activity against multidrug-resistant Enterococcus faecium K36-18 cultured in BHIB medium assessed as reduction in bacterial growth incubated for 24 hrs by microdilution susceptibility test; format: functional; conditions: K36-18, 24 h; outline: as §2
Enterococcus faecium [22] = test: Antibacterial activity against multidrug-resistant Enterococcus faecium TUH50-22 cultured in BHIB medium assessed as reduction in bacterial growth incubated for 24 hrs by microdilution susceptibility test; format: functional; conditions: TUH50-22, 24 h; outline: as §2

Q: For `N=C(N)NCCNC(=O)C(CNC(=N)N)(Cc1cc(Br)cc(Br)c1)Cc1cc(Br)cc(Br)c1`, which MIC (Acinetobacter baumannii [1]) is on record?
A: 16 µg/mL (≈ 22.5 µM)

Q: And the MIC (Escherichia coli [2])?
A: 8 µg/mL (≈ 11.3 µM)

Q: What about the EC50 (Erythrocyte) of the same compound?
A: 206 µg/mL (≈ 290 µM)

Q: And the MIC (Pseudomonas aeruginosa [3])?
A: 8 µg/mL (≈ 11.3 µM)

Q: What about the MIC (Enterococcus faecium [4]) of the same compound?
A: 4 µg/mL (≈ 5.63 µM)

Q: And the MIC (Enterococcus faecium [5])?
A: 4 µg/mL (≈ 5.63 µM)

Q: What about the MIC (Escherichia coli [6]) of the same compound?
A: 8 µg/mL (≈ 11.3 µM)

Q: And the MIC (Escherichia coli [7])?
A: 8 µg/mL (≈ 11.3 µM)

Q: What about the MIC (Staphylococcus aureus [8]) of the same compound?
A: 2 µg/mL (≈ 2.81 µM)

Q: What about the MIC [9] of the same compound?
A: 0.25 µg/mL (≈ 0.352 µM)

Q: What about the MIC (Staphylococcus aureus [10]) of the same compound?
A: 2 µg/mL (≈ 2.81 µM)

Q: What about the selectivity ratio [11] of the same compound?
A: 26

Q: And the MIC (Acinetobacter baumannii [12])?
A: 16 µg/mL (≈ 22.5 µM)

Q: What about the MIC (Klebsiella pneumoniae) of the same compound?
A: 16 µg/mL (≈ 22.5 µM)

Q: What about the MIC (Pseudomonas aeruginosa [13]) of the same compound?
A: 16 µg/mL (≈ 22.5 µM)

Q: And the MIC (Escherichia coli [14])?
A: 8 µg/mL (≈ 11.3 µM)

Q: What about the MIC (Pseudomonas aeruginosa [15]) of the same compound?
A: 4 µg/mL (≈ 5.63 µM)

Q: What about the selectivity ratio [16] of the same compound?
A: 206

Q: What about the MIC (Acinetobacter baumannii [17]) of the same compound?
A: 16 µg/mL (≈ 22.5 µM)

Q: And the MIC (Pseudomonas aeruginosa [18])?
A: 16 µg/mL (≈ 22.5 µM)

Q: What about the MIC (Pseudomonas aeruginosa [19]) of the same compound?
A: 16 µg/mL (≈ 22.5 µM)

Q: What about the MIC (Enterococcus faecium [20]) of the same compound?
A: 4 µg/mL (≈ 5.63 µM)

Q: And the MIC (Enterococcus faecium [21])?
A: 4 µg/mL (≈ 5.63 µM)

Q: And the MIC (Enterococcus faecium [22])?
A: 2 µg/mL (≈ 2.81 µM)

Q: For `NCCNC(=O)C(CN)(Cc1ccc(C(F)(F)F)cc1)Cc1ccc(C(F)(F)F)cc1`, which MIC (Acinetobacter baumannii [1]) is on record?
A: > 32 µg/mL

Q: And the MIC (Escherichia coli [2])?
A: 32 µg/mL (≈ 71.5 µM)

Q: What about the EC50 (Erythrocyte) of the same compound?
A: 289 µg/mL (≈ 646 µM)

Q: And the MIC (Pseudomonas aeruginosa [3])?
A: > 32 µg/mL

Q: What about the MIC (Enterococcus faecium [4]) of the same compound?
A: 16 µg/mL (≈ 35.8 µM)

Q: And the MIC (Enterococcus faecium [5])?
A: 16 µg/mL (≈ 35.8 µM)

Q: What about the MIC (Escherichia coli [6]) of the same compound?
A: 16 µg/mL (≈ 35.8 µM)

Q: What about the MIC (Escherichia coli [7]) of the same compound?
A: > 32 µg/mL

Q: What about the MIC (Staphylococcus aureus [8]) of the same compound?
A: > 32 µg/mL

Q: What about the MIC [9] of the same compound?
A: 4 µg/mL (≈ 8.94 µM)

Q: And the MIC (Staphylococcus aureus [10])?
A: > 32 µg/mL

Q: What about the selectivity ratio [11] of the same compound?
A: 18

Q: And the MIC (Acinetobacter baumannii [12])?
A: > 32 µg/mL

Q: What about the MIC (Klebsiella pneumoniae) of the same compound?
A: 32 µg/mL (≈ 71.5 µM)

Q: What about the MIC (Pseudomonas aeruginosa [13]) of the same compound?
A: > 32 µg/mL

Q: What about the MIC (Escherichia coli [14]) of the same compound?
A: > 32 µg/mL

Q: And the MIC (Pseudomonas aeruginosa [15])?
A: 32 µg/mL (≈ 71.5 µM)

Q: What about the selectivity ratio [16] of the same compound?
A: 36

Q: And the MIC (Acinetobacter baumannii [17])?
A: > 32 µg/mL

Q: And the MIC (Pseudomonas aeruginosa [18])?
A: > 32 µg/mL

Q: And the MIC (Pseudomonas aeruginosa [19])?
A: > 32 µg/mL

Q: What about the MIC (Enterococcus faecium [20]) of the same compound?
A: 32 µg/mL (≈ 71.5 µM)

Q: And the MIC (Enterococcus faecium [21])?
A: 16 µg/mL (≈ 35.8 µM)

Q: And the MIC (Enterococcus faecium [22])?
A: 8 µg/mL (≈ 17.9 µM)
